In ChEMBL document CHEMBL1128192, “Differences in backbone structure between angiotensin II agonists and type I antagonists” (J Med Chem, 1995):
Where a SMILES comes first, the peptide text is derived from it. [ ]: non-standard residue; d: D form. Nva(5-OH) = N[C@@H](CCCO)C(=O)O; Aib = CC(C)(N)C(=O)O; Sar = CNCC(=O)O

Tests used:
[1] = biological target: T1, Angiotensin II receptor (AT-1) type-1 (Rattus norvegicus, UniProt P29089+P25095); experiment: Antagonist activity against Angiotensin II receptor type 1 as pA2; format: functional
T1 sequence (P29089 whole entry): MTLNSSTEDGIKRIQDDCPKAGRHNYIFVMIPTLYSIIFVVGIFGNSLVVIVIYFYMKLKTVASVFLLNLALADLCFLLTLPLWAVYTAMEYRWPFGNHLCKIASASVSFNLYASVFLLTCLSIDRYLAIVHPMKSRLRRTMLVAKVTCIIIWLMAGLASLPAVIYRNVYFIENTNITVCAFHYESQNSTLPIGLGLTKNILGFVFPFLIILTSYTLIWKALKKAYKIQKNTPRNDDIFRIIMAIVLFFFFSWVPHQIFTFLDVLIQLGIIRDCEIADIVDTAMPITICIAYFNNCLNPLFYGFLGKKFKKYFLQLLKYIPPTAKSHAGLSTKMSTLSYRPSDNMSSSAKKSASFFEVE
T1 sequence (P25095 whole entry): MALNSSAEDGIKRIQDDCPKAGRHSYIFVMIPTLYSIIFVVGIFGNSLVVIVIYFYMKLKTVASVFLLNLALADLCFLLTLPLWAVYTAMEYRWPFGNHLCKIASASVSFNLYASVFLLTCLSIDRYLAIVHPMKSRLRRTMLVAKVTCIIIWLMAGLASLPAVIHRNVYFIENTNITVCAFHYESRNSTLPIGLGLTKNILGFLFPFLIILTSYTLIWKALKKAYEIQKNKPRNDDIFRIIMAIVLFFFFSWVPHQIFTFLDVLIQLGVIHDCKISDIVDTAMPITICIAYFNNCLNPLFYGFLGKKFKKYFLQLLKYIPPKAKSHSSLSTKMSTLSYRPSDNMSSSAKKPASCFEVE
Outline: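 Isolated uterus from diethylstilbestrol-primed (25 μg im, 24 h) female virgin Sprague–Dawley rats, in DeJalons solution. An ANGII noncumulative dose-response curve was first set up in each tissue. Antagonist was added 2 min before ANGII, with EC50 reproducibility checked before and after. pA2 is the −log antagonist concentration that cuts the ED50 ANGII response to that of an ED50/2 dose, as the mean of ≥3 tissues.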

[2] = biological target: Angiotensin II receptor (Rattus norvegicus) (UniProt P29089+P25095+P35351); experiment: Agonist activity at Angiotensin II receptor; format: functional
Angiotensin II receptor (Rattus norvegicus), sequence (P35351 whole entry, looked up, one chain of several): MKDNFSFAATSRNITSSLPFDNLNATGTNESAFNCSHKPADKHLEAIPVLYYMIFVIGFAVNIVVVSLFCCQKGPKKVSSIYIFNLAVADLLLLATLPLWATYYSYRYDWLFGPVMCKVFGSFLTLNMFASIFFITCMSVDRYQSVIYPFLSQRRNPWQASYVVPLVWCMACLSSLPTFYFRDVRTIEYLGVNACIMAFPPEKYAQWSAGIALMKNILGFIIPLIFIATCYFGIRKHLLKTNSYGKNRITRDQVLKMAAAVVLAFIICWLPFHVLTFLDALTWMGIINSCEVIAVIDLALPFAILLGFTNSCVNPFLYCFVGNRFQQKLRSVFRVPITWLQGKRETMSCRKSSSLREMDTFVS
Outline: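 Uteri from female virgin Sprague–Dawley rats (150–200 g) given 25 μg diethylstilbestrol im 24 h before sacrifice. Horns were cleaned and bathed in DeJalons solution. Contractions were recorded with noncumulative dosing, with washout at peak response and 10 min rest between challenges. Activity is relative to human ANGII as standard, as the mean of at least three tissues.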

pA2 [1]	Agonist activity [2] [%]	Compound
< 5		CC[C@H](C)[C@H](NC(=O)C(Cc1ccc(C(F)(F)F)cc1)NC(=O)[C@@H](NC(=O)[C@H](CCCN=C(N)N)NC(=O)CNC)C(C)C)C(=O)N[C@@H](Cc1c[nH]cn1)C(=O)N1CCC[C@H]1C(=O)N[C@@H](Cc1ccccc1)C(=O)O (mixture of isomers)
7.6	< 0.1	CC[C@H](C)[C@H](NC(=O)[C@H](Cc1ccc(O)cc1)NC(=O)[C@@H](NC(=O)[C@H](CCCN=C(N)N)NC(=O)CNC)C(C)C)C(=O)N[C@@H](Cc1c[nH]cn1)C(=O)N1CCC[C@H]1C(=O)N[C@@H](CCOC)C(=O)O (stereo in doubt; form 1)
< 6		CC[C@H](C)[C@H](NC(=O)[C@H](CCCO)NC(=O)[C@@H](NC(=O)[C@H](CCCN=C(N)N)NC(=O)C(C)(C)N)C(C)C)C(=O)N[C@@H](Cc1c[nH]cn1)C(=O)N1CCC[C@H]1C(=O)N[C@@H](Cc1ccccc1)C(=O)O (H-[Aib]RV[Nva(5-OH)]IHPF-OH)
7.5	< 0.1	CC[C@H](C)[C@H](NC(=O)[C@H](Cc1ccc(O)cc1)NC(=O)[C@@H](NC(=O)[C@H](CCCN=C(N)N)NC(=O)[C@@H](N)CC(=O)O)C(C)C)C(=O)N[C@@H](Cc1c[nH]cn1)C(=O)N1CCC[C@H]1C(=O)N[C@@H](CCOC)C(=O)O
< 5		CC[C@H](C)[C@H](NC(=O)[C@@H]1CCCN1C(=O)[C@H](Cc1c[nH]cn1)NC(=O)[C@@H](NC(=O)[C@H](CCCO)NC(=O)[C@@H](NC(=O)[C@H](CCCN=C(N)N)NC(=O)CNC)C(C)C)[C@@H](C)CC)C(=O)O (H-[Sar]RV[Nva(5-OH)]IHPI-OH)
< 6	< 0.1	CC[C@H](C)[C@H](NC(=O)[C@H](Cc1ccc(O)cc1)NC(=O)[C@@H](NC(=O)[C@@H](N)CCCN=C(N)N)C(C)C)C(=O)N[C@@H](Cc1c[nH]cn1)C(=O)N1CCC[C@H]1C(=O)N[C@@H](CCOC)C(=O)O
< 5		CC[C@H](C)[C@H](NC(=O)C(Cc1ccc(C(=O)O)cc1)NC(=O)[C@@H](NC(=O)[C@H](CCCN=C(N)N)NC(=O)CNC)C(C)C)C(=O)N[C@@H](Cc1c[nH]cn1)C(=O)N1CCC[C@H]1C(=O)N[C@@H](Cc1ccccc1)C(=O)O (mixture of isomers)
6.2		CC[C@H](C)[C@H](NC(=O)[C@@H]1CCCN1C(=O)[C@H](Cc1c[nH]cn1)NC(=O)[C@@H](NC(=O)[C@H](CCCO)NC(=O)[C@@H](NC(=O)[C@H](CCCN=C(N)N)NC(=O)C(C)(C)N)C(C)C)[C@@H](C)CC)C(=O)O (H-[Aib]RV[Nva(5-OH)]IHPI-OH)
< 6		CC[C@H](C)[C@H](NC(=O)[C@H](CCCO)NC(=O)[C@@H](NC(=O)[C@H](CCCN=C(N)N)NC(=O)CNC)C(C)C)C(=O)N[C@@H](Cc1c[nH]cn1)C(=O)N1CCC[C@H]1C(=O)N[C@@H](Cc1ccccc1)C(=O)O (H-[Sar]RV[Nva(5-OH)]IHPF-OH)
